High-throughput results as filed in PubChem BioAssay.
KCNK3 block – human KCNK3 channel inhibition, primary screen; O14649; CHO-KCNK3 thallium flux, FluxOR fluorescence; hits give low values; B-score at 10 µM; 340,000 tested, 0.84% active; AID 602410;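 active = B-score under library mean minus 4 SD, starting fluorescence ratio at most library mean plus 5 SD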;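 note: more negative B-score means stronger inhibition of thallium flux through KCNK3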
KCNQ1 block – human KCNQ1 channel inhibition. P51787. 310,000 tested, 1.3% active. CHO-K1 KCNQ1, FluxOR thallium flux fluorescence; hits give high values. B-score at 10 µM;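 active = compounds whose thallium flux B-score, printed positive for inhibition, exceeds three library SD while starting fluorescence stays within three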;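 note: channel opened by potassium depolarization with thallium stimulus after 20 min compound exposure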
Kir21 inh – inhibitors of mouse Kir2.1 inward-rectifier potassium channel; P35561; HEK293-Kir2.1, FluxOR thallium flux fluorescence; hits give low values; B-score at 10 µM; 310,000 tested, 0.85% active;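 active = fluorescence ratio B-score at or below minus 3 SD of library scores, with starting-brightness B-score within 2 SD, cut at about -4.2 in these data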;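 note: channel flux triggered by added potassium and thallium sulfate stimulus; B-score of peak minus minimum fluorescence over baseline after thallium stimulus; more negative B-score means stronger Kir2.1 block with less thallium influx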
KCNQ1 pot – potentiators or activators of human KCNQ1 potassium channel. B-score at 10 µM. 310,000 tested, 0.35% active. CHO-K1 KCNQ1, thallium flux FluxOR fluorescence; hits give high values;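 active = fluorescence ratio B-score, a plate-corrected score, at least three library SD, with initial intensity B-score within 5 SD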
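Assay system: stable KCNQ1 CHO-K1 line; medium: assay buffer, equal DMSO in all wells; timing: 90 min dye loading and 20 min compound exposure, both at room temperature; technique: kinetic FluxOR thallium fluorescence, 10-s 1-Hz baseline, 110-s post-stimulus read; read-out basis: B score of baseline-normalized fluorescence ratio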
hERG protect – shields human hERG channel from block by proarrhythmic agents; 310,000 tested, 0.51% active; Q12809; AID 1511; activation (rescue from dofetilide block), less the hit threshold, % at 10 µM; CHO-hERG, FluxOR thallium flux, dofetilide IC70 present;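 active = activation above the mean of controls blocked by dofetilide plus 5 SD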;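 note: thallium influx through hERG after potassium depolarization seen as dye fluorescence rise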
KCNK9 inh – blocks the human KCNK9 two-pore domain potassium channel; 310,000 tested, 1.2% active; Q9NPC2; B-score at 10 µM; HEK293 KCNK9, FluxOR thallium flux fluorescence; hits give low values;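 active = ratio B-score over 3 SD below the library mean, with starting fluorescence within 5 SD of its mean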;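 note: negative B-score means less thallium flux so channel inhibition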
KCNQ1 inh valid – human KCNQ1 channel inhibition, validation assay. shares compounds with KCNQ1 block. KCNQ1 cell line, FluxOR thallium flux fluorescence. inhibition, % at 10 µM. 1,600 tested, 93% active. AID 588353;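 active = primary screen active, with duplicate mean exceeding buffer control mean plus 3 SD of buffer wells, cut at about 28% in these data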;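 note: 0% = buffer control ratio and 100% = XE991 inhibitor control ratio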
CHO KCNQ1 ctr – counter-screen for KCNQ1 inhibitors: effect in parental CHO cells; shares compounds with KCNQ1 block; fluorescence ratio (Tl flux) at 10 µM; parental CHO-K1, FluxOR thallium flux fluorescence ratio; hits give low values; zero means no signal rise above baseline; 1,600 tested, 21% active; AID 588366;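 active = mean of duplicate thallium-flux fluorescence ratios in parental host cells more than 5 SD below the buffer control mean, cut at about 0.38 in these data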;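 note: ratio is peak minus minimum fluorescence divided by baseline fluorescence; actives read low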
KCNQ1 APC inh – blocks human KCNQ1 current in automated patch clamp | shares compounds with KCNQ1 block | KCNQ1-CHO cells | calls only at 10 µM | 490 tested, 20% active;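 active = KCNQ1 current drop exceeding 3 SD of negative control wells, seen in both duplicate runs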;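 note: steady state current during a 2 s step from -80 to +40 mV; negative values mean current inhibition and positive values mean potentiation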
KCNQ2 inh – KCNQ1 inhibitor that also blocks rat KCNQ2 channel; shares compounds with KCNQ1 block; inhibition, % at 10 µM; KCNQ2 cells, FluxOR thallium flux fluorescence; 1,600 tested, 71% active;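 active = mean percent inhibition of the KCNQ2 thallium signal more than 5 SD above the buffer-only control wells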;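 note: KCNQ2 expressed in CHO cells; 0% = buffer control wells and 100% = XE-991 inhibitor control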
Target sequence (O88943 whole entry, looked up): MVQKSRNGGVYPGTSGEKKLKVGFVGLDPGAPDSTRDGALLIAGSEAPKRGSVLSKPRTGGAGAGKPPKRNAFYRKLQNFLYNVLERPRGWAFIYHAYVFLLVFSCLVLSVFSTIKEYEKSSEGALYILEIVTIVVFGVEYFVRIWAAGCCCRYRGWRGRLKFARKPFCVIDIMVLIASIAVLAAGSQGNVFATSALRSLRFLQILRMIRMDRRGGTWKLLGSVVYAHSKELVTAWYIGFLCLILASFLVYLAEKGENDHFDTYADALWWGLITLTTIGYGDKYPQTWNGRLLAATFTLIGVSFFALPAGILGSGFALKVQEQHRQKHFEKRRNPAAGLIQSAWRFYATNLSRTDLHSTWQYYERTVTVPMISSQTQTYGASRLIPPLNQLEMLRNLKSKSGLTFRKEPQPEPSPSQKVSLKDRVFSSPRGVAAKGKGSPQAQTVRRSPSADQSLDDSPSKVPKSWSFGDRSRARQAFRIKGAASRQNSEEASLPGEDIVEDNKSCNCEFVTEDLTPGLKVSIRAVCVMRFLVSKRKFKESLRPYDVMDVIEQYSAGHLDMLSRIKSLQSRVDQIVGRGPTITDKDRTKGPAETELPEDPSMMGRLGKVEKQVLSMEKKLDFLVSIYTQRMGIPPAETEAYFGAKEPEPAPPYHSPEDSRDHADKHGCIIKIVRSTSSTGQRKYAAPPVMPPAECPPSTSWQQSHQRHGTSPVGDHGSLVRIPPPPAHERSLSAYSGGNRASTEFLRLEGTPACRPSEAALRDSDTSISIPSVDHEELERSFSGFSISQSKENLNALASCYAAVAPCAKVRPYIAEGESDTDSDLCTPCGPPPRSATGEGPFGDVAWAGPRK
KCNQ1 KCNE1 spec – selectivity of KCNQ1 inhibitors: inhibition of human KCNQ1/KCNE1 channel; shares compounds with KCNQ1 block; KCNQ1/KCNE1 cells, FluxOR thallium flux fluorescence; inhibition, % at 10 µM; 1,600 tested, 77% active;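 active = mean percent inhibition of duplicate wells above the buffer-only control mean plus 3 SD of those controls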;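 note: 0% = buffer only wells and 100% = XE-991 inhibitor control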
Active calls of the source: *; i = inactive; . = no result shown; + = active, no number. Hits are enriched below; roughly 3.8% of the tested compounds scored in any of these assays.

SMILES	KCNK3 block	KCNQ1 block	Kir21 inh	KCNQ1 pot	hERG protect	KCNK9 inh	KCNQ1 inh valid	CHO KCNQ1 ctr	KCNQ2 inh	KCNQ1 KCNE1 spec	others
COc1ccc(Nc2cc(C(=O)N3CCc4ccccc4C3)c3ccccc3n2)c(OC)c1	i	7*	1.3	i	-14	i	135*	0.42	130%*	176%*	KCNQ1 APC inh=i
COc1ccc(C(=O)C2CCCN(Cc3cc(Cl)ccc3O)C2)c(OC)c1 (stereo not drawn)	i	6*	1.5	i	-13	i	62*	0.41	122%*	86%*
CCCCc1ccc(N/C(N)=N/c2nc(C)cc(C)n2)cc1	i	11*	-5.2*	i	-17	i	96*	0.41	66%*	i	KCNQ1 APC inh=+
CC1CCN(c2nc(-c3cccnc3)nc3scc(-c4ccccc4)c23)CC1	i	i	-0.47	i	-10	i	.	.	.	.
CCCN1CCC(=O)N(CCSc2ccccc2)CC1	i	i	0.81	i	2	i	.	.	.	.
Cc1ccccc1-n1c(SCC(=O)N/N=C/C=C/c2ccccc2[N+](=O)[O-])nc2ccccc2c1=O	i	i	0.14	i	-7	i	.	.	.	.
Cc1cc(S(=O)(=O)N2CCN(c3ccccc3C)CC2)ccc1F	-9.8*	11*	-0.05	i	-11	i	168*	0.35*	i	i
CC(C)Oc1ccc(CNC(=S)Nc2ccccc2)cc1Cl	i	7*	-0.46	i	-7	i	50*	0.55	59%*	75%*
O=C(NC(=O)c1ccccc1Cl)C(=O)Nc1ccc(Cl)cc1	i	i	1.2	i	-4	i	.	.	.	.
COc1ccc(C2c3cc(OC)c(OC)cc3CCN2C(=O)c2cccc([N+](=O)[O-])c2)cc1OC (stereo not drawn)	i	i	-0.26	i	-4	i	.	.	.	.
Cc1cc(C)c(-c2cc(NC(=O)COC(=O)c3ccc(NC(=O)CC#N)cc3)n(-c3ccccc3)n2)cc1C	i	6*	-0.62	i	-9	i	156*	0.47	64%*	137%*	KCNQ1 APC inh=i
Cc1cc(-c2ccc(S(=O)(=O)N(C)c3ccc(C)c(C)c3)s2)on1	i	9*	0.7	i	-6	i	128*	0.34*	143%*	150%*
CC(Cc1ccccc1)NC(=O)CCCN1C(=O)c2ccccc2C1=O (stereo not drawn)	i	i	-0.01	i	-8	i	.	.	.	.
Cc1ccccc1CSCCNC(=S)Nc1ccccc1	i	8*	-0.14	i	-14	i	62*	0.52	82%*	72%*
COc1ccc(-c2cc(C(=O)N3CCN(c4ccccc4F)CC3)c3ccccc3n2)c(OC)c1	i	7*	1.4	i	-19	i	110*	0.39	i	176%*	KCNQ1 APC inh=i
N#Cc1cccc(C(=O)Nc2cccc(S(=O)(=O)N3CCCC3)c2)c1	i	i	-0.27	i	-10	i	.	.	.	.
CC(N=c1ccccn1C(=O)Nc1ccc(Cl)cc1)c1ccco1 (stereo not drawn)	.	10*	-0.47	i	-7	i	62*	0.49	61%*	i
Cc1ccc(/C=N/NC(=O)C(C)Oc2cccc3ccccc23)o1 (stereo not drawn)	i	i	0.19	i	-9	i	.	.	.	.
O=c1c2c(nc3n1CCCCC3)-c1ccccc1CC21CCCCC1	i	7*	-1.1	i	-6	i	104*	0.48	106%*	88%*	KCNQ1 APC inh=i
CC(Oc1cccc(Cl)c1)C(=O)Nc1cc(S(=O)(=O)N2CCCCC2)ccc1N1CCOCC1 (stereo not drawn)	i	9*	2.1	i	-13	i	69*	0.39	94%*	95%*
COCCn1c(SCC(=O)Nc2ccccc2F)nnc1-c1ccoc1C	i	i	-0.69	i	-1	i	.	.	.	.
COc1ccc(NC(=S)N(CCCN2CCOCC2)C(C)c2cc3ccccc3o2)cc1 (stereo not drawn)	i	i	0.32	i	-12	i	.	.	.	.
Cc1cc(C)cc(C(=O)NCC(=O)OCC(=O)c2cc(C)n(CC(F)(F)F)c2C)c1	i	i	-2.5	i	-11	i	.	.	.	.
Cc1csc(NC(=O)C(Cc2ccccc2)n2cccc2)n1 (stereo not drawn)	i	13*	0.39	i	-18	i	54*	0.45	62%*	86%*
COCc1cc(Sc2ccc(Cl)cc2)nc(-c2ccccc2)n1	i	6*	-0.94	i	-12	i	77*	0.49	91%*	80%*
SMILES	KCNK3 block	KCNQ1 block	Kir21 inh	KCNQ1 pot	hERG protect	KCNK9 inh	KCNQ1 inh valid	CHO KCNQ1 ctr	KCNQ2 inh	KCNQ1 KCNE1 spec	others
Cc1cc(OCc2cc(C(=O)N3CCC(Oc4cccnc4)CC3)no2)cc(C)c1Cl	i	13*	0.12	i	-14	i	148*	0.37*	124%*	+
COc1ccc(NC(=O)c2ccc(NC(=O)CN3CCN(c4ccccc4)CC3)cc2)cc1	i	.	.	.	.	.	.	.	.	.
CCn1c(C)nnc1SCC(=O)Nc1ccc(Cl)cc1	i	i	1.7	i	-6	i	.	.	.	.
CCOC(=O)c1cc(-c2ccccc2)sc1NC(=O)CC(C)C	i	6*	-0.52	i	-8	i	100*	0.35*	127%*	116%*
Cc1ccc(Nc2nc3nonc3[nH]c2=O)cc1Cl	i	9*	-0.01	i	-13	i	29*	0.49	i	i
CCOC(=O)c1c(-c2ccccc2)csc1NC(=O)C1CCCO1 (stereo not drawn)	i	i	0.04	i	-1	i	.	.	.	.
Oc1ccc(-c2n[nH]c(C(F)(F)F)c2-c2ccccc2)c(O)c1	i	8*	-2.5	i	-20	i	156*	0.37*	i	182%*
O=C(c1ccccc1)c1ccc(OCCCCN2CCCCC2)cc1	i	i	-0.36	i	0	i	.	.	.	.
